Measured values as given in ChEMBL document CHEMBL2346629, “Discovery and characterization of novel allosteric FAK inhibitors” (Eur J Med Chem, 2013).

Key:
[1] = target: Epidermal growth factor receptor (Homo sapiens) (UniProt P00533); experiment: Inhibition of EGFR (unknown origin) using [gamma-33P]ATP assessed as residual activity at 3 uM
How it was run: (§1)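 Reaction Biology HotSpot radiometric profiling panel of 288 kinases (261 wild-type, 27 mutant). Kinase activity was read out by incorporation of [γ-33P]ATP.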

[2] = target: Insulin receptor (Homo sapiens) (UniProt P06213); experiment: Inhibition of IR (unknown origin) using [gamma-33P]ATP assessed as residual activity at 3 uM
How it was run: (§2)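 Radiometric kinase profiling service covering 288 kinases (261 wild-type, 27 mutant). Inhibition was read as incorporation from [γ-³³P]ATP.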

[3] = target: cGMP-dependent protein kinase 2 (Homo sapiens) (UniProt Q13237); experiment: Inhibition of PKG2 (unknown origin) using [gamma-33P]ATP assessed as residual activity at 3 uM
[4] = target: Ribosomal protein S6 kinase alpha-3 (Homo sapiens) (UniProt P51812); experiment: Inhibition of RSK2 (unknown origin) using [gamma-33P]ATP assessed as residual activity at 3 uM
Sequence of Ribosomal protein S6 kinase alpha-3 (Homo sapiens) (P51812 whole entry): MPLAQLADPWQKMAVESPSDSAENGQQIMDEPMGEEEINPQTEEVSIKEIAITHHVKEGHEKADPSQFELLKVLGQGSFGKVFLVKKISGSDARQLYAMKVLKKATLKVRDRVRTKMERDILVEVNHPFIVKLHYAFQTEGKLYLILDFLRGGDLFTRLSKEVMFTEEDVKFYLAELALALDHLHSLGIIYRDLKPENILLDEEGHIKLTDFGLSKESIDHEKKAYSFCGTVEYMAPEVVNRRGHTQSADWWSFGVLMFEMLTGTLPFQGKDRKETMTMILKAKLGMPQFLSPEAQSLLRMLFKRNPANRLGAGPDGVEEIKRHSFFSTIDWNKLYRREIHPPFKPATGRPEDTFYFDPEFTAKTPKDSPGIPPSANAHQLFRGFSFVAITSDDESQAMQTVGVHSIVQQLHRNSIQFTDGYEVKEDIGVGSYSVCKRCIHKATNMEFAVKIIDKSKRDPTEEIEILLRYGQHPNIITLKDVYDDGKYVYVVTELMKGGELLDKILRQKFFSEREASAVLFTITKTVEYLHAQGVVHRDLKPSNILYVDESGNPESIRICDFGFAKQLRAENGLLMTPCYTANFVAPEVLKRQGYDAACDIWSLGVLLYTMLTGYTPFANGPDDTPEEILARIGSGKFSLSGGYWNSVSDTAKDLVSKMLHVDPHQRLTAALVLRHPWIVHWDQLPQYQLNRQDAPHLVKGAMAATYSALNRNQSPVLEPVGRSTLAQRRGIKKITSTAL

[5] = target: Protein kinase C gamma type (Homo sapiens) (UniProt P05129); experiment: Inhibition of PKCgamma (unknown origin) using [gamma-33P]ATP assessed as residual activity at 3 uM
[6] = target: Mitogen-activated protein kinase kinase kinase 14 (Homo sapiens) (UniProt Q99558); experiment: Inhibition of NIK (unknown origin) using [gamma-33P]ATP assessed as residual activity at 3 uM
[7] = target: MAP kinase-interacting serine/threonine-protein kinase 2 (Homo sapiens) (UniProt Q9HBH9); experiment: Inhibition of MNK2 (unknown origin) using [gamma-33P]ATP assessed as residual activity at 3 uM
Sequence of MAP kinase-interacting serine/threonine-protein kinase 2 (Homo sapiens) (Q9HBH9 whole entry, looked up): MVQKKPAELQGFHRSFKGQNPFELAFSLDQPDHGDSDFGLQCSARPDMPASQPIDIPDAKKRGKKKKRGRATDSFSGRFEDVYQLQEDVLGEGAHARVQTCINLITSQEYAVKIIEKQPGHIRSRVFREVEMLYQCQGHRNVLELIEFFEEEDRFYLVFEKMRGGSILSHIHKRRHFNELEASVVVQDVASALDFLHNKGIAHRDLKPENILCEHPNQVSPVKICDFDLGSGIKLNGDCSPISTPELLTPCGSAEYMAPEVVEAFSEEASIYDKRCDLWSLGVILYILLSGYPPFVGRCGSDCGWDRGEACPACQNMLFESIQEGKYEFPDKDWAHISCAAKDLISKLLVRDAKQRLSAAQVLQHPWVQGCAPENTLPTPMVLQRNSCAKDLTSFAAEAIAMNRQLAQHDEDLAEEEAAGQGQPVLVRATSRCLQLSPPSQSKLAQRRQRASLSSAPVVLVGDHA

[8] = target: Mitogen-activated protein kinase kinase kinase 20 (Homo sapiens) (UniProt Q9NYL2); experiment: Inhibition of ZAK (unknown origin) using [gamma-33P]ATP assessed as residual activity at 3 uM
[9] = target: Dual specificity protein kinase CLK4 (Homo sapiens) (UniProt Q9HAZ1); experiment: Inhibition of CLK4 (unknown origin) using [gamma-33P]ATP assessed as residual activity at 3 uM; how it was run: as §1
[10] = target: Dual specificity protein kinase CLK2 (Homo sapiens) (UniProt P49760); experiment: Inhibition of CLK2 (unknown origin) using [gamma-33P]ATP assessed as residual activity at 3 uM; how it was run: as §1
[11] = target: Casein kinase I isoform epsilon (Homo sapiens) (UniProt P49674); experiment: Inhibition of CK1epsilon (unknown origin) using [gamma-33P]ATP assessed as residual activity at 3 uM; how it was run: as §1
[12] = target: Muscle, skeletal receptor tyrosine-protein kinase (Homo sapiens) (UniProt O15146); experiment: Inhibition of MUSK (unknown origin) using [gamma-33P]ATP assessed as residual activity at 3 uM
[13] = target: CDK9/Cyclin K (Homo sapiens) (UniProt P50750+O75909); experiment: Inhibition of CDK9/cyclin K (unknown origin) using [gamma-33P]ATP assessed as residual activity at 3 uM; type: protein-complex assay
How it was run: (§3)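 Radiometric profiling across 288 kinases (261 wild-type, 27 mutant), run as an outsourced service. Inhibition read out as [gamma-33P]ATP incorporation into substrate.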

[14] = target: G protein-coupled receptor kinase 3 (Homo sapiens) (UniProt P35626); experiment: Inhibition of GRK3 (unknown origin) using [gamma-33P]ATP assessed as residual activity at 3 uM; how it was run: as §2
[15] = target: Tyrosine-protein kinase Yes (Homo sapiens, UniProt P07947); experiment: Inhibition of YES (unknown origin) using [gamma-33P]ATP assessed as residual activity at 3 uM
[16] = target: Serine/threonine-protein kinase mTOR (Homo sapiens) (UniProt P42345); experiment: Inhibition of mTOR (unknown origin) using [gamma-33P]ATP assessed as residual activity at 3 uM
[17] = target: Myosin light chain kinase, smooth muscle (Homo sapiens, UniProt Q15746); experiment: Inhibition of MLCK (unknown origin) using [gamma-33P]ATP assessed as residual activity at 3 uM
How it was run: (§4)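 Contract radiometric panel screen of 288 kinases (261 wild-type, 27 mutant). Inhibition was read by [gamma-33P]ATP radioactivity incorporation.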

[18] = target: Vascular endothelial growth factor receptor 2 (Homo sapiens) (UniProt P35968); experiment: Inhibition of KDR (unknown origin) using [gamma-33P]ATP assessed as residual activity at 3 uM; how it was run: as §2
[19] = target: Protein kinase C epsilon type (Homo sapiens) (UniProt Q02156); experiment: Inhibition of PKCepsilon (unknown origin) using [gamma-33P]ATP assessed as residual activity at 3 uM
[20] = target: Serine/threonine-protein kinase Nek6 (Homo sapiens) (UniProt Q9HC98); experiment: Inhibition of NEK6 (unknown origin) using [gamma-33P]ATP assessed as residual activity at 3 uM
[21] = target: Leucine-rich repeat serine/threonine-protein kinase 2 (Homo sapiens) (UniProt Q5S007); experiment: Inhibition of LRRK2 (unknown origin) using [gamma-33P]ATP assessed as residual activity at 3 uM; how it was run: as §2
[22] = tested on: Tyrosine-protein kinase ABL1 (Homo sapiens), P00519 [H396P]; experiment: Inhibition of ABL1 H396P mutant (unknown origin) using [gamma-33P]ATP assessed as residual activity at 3 uM; how it was run: as §3
[23] = target: Platelet-derived growth factor receptor beta (Homo sapiens) (UniProt P09619); experiment: Inhibition of PDGFRb (unknown origin) using [gamma-33P]ATP assessed as residual activity at 3 uM
Sequence of Platelet-derived growth factor receptor beta (Homo sapiens) (P09619 whole entry): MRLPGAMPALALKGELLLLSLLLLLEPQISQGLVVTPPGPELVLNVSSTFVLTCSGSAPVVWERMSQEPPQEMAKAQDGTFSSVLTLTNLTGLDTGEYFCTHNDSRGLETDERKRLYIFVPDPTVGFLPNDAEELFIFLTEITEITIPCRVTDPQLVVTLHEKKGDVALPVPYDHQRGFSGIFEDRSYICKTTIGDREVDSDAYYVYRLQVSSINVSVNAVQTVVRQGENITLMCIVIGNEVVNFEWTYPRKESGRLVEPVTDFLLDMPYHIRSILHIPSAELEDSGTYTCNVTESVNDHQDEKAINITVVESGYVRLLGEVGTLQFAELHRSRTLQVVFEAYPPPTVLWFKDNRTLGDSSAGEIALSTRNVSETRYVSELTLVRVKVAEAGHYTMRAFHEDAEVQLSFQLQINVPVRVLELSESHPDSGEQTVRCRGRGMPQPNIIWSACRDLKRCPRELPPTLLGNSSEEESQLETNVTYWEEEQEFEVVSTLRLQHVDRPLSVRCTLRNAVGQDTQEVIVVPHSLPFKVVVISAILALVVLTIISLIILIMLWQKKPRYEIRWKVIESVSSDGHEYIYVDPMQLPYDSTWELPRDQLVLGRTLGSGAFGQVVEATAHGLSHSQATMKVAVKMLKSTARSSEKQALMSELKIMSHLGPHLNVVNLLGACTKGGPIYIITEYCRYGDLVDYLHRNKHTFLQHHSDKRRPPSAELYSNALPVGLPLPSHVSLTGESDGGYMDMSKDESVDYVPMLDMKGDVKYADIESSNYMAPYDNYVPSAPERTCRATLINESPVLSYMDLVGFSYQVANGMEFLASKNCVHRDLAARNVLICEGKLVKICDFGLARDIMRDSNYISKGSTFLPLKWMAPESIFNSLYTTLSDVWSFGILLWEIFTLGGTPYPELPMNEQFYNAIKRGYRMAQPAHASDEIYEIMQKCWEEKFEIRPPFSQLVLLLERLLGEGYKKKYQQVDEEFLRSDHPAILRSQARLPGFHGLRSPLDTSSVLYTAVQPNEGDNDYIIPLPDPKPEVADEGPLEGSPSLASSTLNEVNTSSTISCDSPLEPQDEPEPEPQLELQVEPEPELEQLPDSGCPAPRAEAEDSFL

[24] = target: G protein-coupled receptor kinase 5 (Homo sapiens) (UniProt P34947); experiment: Inhibition of GRK5 (unknown origin) using [gamma-33P]ATP assessed as residual activity at 3 uM; how it was run: as §2
[25] = target: Serine/threonine-protein kinase PAK 6 (Homo sapiens) (UniProt Q9NQU5); experiment: Inhibition of PAK6 (unknown origin) using [gamma-33P]ATP assessed as residual activity at 3 uM
Sequence of Serine/threonine-protein kinase PAK 6 (Homo sapiens) (Q9NQU5 whole entry, looked up): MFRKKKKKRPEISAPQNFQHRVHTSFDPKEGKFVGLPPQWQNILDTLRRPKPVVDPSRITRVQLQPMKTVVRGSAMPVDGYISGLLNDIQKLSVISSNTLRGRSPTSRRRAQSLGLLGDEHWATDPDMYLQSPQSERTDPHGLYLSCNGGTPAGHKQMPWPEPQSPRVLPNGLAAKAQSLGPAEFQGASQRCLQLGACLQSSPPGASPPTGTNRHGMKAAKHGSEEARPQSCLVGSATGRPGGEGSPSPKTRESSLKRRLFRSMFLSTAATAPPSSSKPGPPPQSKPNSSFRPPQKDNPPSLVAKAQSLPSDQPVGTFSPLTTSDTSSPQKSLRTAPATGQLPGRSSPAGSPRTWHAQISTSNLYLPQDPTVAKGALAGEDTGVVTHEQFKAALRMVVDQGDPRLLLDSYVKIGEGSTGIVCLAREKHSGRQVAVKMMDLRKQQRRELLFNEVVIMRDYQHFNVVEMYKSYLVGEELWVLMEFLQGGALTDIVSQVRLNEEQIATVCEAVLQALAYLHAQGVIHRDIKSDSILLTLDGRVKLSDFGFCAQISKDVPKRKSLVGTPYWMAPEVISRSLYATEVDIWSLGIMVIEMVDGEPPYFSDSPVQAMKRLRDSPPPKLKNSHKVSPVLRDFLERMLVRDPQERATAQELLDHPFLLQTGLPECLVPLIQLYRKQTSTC

[26] = target: Tyrosine-protein kinase Fes/Fps (Homo sapiens) (UniProt P07332); experiment: Inhibition of Fes (unknown origin) using [gamma-33P]ATP assessed as residual activity at 3 uM; how it was run: as §2
Sequence of Tyrosine-protein kinase Fes/Fps (Homo sapiens) (P07332 whole entry): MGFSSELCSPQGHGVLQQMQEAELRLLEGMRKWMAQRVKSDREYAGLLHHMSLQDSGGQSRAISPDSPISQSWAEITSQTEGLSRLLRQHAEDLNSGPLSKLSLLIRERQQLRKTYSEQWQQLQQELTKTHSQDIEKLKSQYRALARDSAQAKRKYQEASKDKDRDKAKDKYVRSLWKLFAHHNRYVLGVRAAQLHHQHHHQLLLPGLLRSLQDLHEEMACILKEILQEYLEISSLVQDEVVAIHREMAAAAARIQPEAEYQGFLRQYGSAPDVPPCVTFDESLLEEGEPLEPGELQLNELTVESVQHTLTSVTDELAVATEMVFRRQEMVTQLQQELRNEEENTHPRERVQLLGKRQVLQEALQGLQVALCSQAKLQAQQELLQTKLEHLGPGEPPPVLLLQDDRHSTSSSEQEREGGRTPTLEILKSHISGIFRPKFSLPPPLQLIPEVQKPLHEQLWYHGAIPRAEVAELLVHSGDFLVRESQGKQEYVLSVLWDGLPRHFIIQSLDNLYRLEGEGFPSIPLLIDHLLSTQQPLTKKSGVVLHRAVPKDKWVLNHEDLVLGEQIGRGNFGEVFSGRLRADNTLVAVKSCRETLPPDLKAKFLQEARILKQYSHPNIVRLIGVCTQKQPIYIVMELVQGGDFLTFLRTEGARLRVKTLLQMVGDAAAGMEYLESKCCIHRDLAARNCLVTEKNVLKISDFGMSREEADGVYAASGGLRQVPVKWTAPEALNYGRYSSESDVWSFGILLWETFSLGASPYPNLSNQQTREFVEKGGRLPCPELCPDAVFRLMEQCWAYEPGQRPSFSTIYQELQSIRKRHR

[27] = target: Beta-adrenergic receptor kinase 1 (Homo sapiens) (UniProt P25098); experiment: Inhibition of GRK2 (unknown origin) using [gamma-33P]ATP assessed as residual activity at 3 uM; how it was run: as §2
Sequence of Beta-adrenergic receptor kinase 1 (Homo sapiens) (P25098 whole entry): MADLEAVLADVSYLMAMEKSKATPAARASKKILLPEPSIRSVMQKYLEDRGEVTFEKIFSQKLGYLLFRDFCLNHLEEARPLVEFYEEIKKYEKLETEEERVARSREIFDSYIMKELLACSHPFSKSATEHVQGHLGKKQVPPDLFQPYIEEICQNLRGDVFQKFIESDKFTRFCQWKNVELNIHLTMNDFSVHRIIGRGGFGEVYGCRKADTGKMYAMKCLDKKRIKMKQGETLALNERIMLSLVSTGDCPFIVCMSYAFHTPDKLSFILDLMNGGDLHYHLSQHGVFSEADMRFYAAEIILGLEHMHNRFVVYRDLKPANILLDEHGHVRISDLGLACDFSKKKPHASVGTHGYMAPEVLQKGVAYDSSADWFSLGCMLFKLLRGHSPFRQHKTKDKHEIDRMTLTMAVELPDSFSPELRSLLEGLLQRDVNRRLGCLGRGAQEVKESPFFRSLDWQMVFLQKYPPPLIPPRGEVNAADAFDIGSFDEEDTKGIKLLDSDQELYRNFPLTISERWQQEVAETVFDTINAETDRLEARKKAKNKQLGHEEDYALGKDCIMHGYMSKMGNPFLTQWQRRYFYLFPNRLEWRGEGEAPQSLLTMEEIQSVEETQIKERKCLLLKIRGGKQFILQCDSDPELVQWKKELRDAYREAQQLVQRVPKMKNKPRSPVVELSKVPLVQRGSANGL

[28] = target: Serine/threonine-protein kinase PAK 2 (Homo sapiens) (UniProt Q13177); experiment: Inhibition of PAK2 (unknown origin) using [gamma-33P]ATP assessed as residual activity at 3 uM
[29] = target: Calcium/calmodulin-dependent protein kinase type 1D (Homo sapiens) (UniProt Q8IU85); experiment: Inhibition of CAMK1d (unknown origin) using [gamma-33P]ATP assessed as residual activity at 3 uM; how it was run: as §3
[30] = target: Serine/threonine-protein kinase Chk1 (Homo sapiens) (UniProt O14757); experiment: Inhibition of CHK1 (unknown origin) using [gamma-33P]ATP assessed as residual activity at 3 uM; how it was run: as §3
Sequence of Serine/threonine-protein kinase Chk1 (Homo sapiens) (O14757 whole entry): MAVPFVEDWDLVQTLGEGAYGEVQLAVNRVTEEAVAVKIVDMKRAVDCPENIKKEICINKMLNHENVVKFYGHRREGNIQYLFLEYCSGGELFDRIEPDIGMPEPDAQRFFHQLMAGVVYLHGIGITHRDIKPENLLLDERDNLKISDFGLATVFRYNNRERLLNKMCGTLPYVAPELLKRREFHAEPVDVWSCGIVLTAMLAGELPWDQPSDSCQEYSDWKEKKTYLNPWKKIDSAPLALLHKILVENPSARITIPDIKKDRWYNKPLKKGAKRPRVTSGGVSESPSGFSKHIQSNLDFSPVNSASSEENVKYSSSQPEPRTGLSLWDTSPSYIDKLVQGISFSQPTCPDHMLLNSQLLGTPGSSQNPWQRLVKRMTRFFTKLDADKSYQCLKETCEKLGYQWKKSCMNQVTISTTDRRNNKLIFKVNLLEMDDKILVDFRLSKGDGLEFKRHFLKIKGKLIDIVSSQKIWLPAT

[31] = target: Myosin light chain kinase 2, skeletal/cardiac muscle (Homo sapiens) (UniProt Q9H1R3); experiment: Inhibition of MLCK2 (unknown origin) using [gamma-33P]ATP assessed as residual activity at 3 uM; how it was run: as §4

**Q.** With `CCc1ccc(-c2ccc3c(c2)-c2[nH]ncc2S(=O)(=O)N3C)cc1` as the compound, how does the Activity [1] read?
**A.** 97%

**Q.** What about the Activity [2] of the same compound?
**A.** 94%

**Q.** And the Activity [3]?
**A.** 93%

**Q.** What about the Activity [4] of the same compound?
**A.** 84%

**Q.** And the Activity [5]?
**A.** 96%

**Q.** And the Activity [6]?
**A.** 89%

**Q.** What about the Activity [7] of the same compound?
**A.** 89%

**Q.** And the Activity [8]?
**A.** 96%

**Q.** What about the Activity [9] of the same compound?
**A.** 51%

**Q.** And the Activity [10]?
**A.** 68%

**Q.** What about the Activity [11] of the same compound?
**A.** 96%

**Q.** And the Activity [12]?
**A.** 68%

**Q.** What about the Activity [13] of the same compound?
**A.** 97%

**Q.** And the Activity [14]?
**A.** 93%

**Q.** What about the Activity [15] of the same compound?
**A.** 29%

**Q.** And the Activity [16]?
**A.** 100%

**Q.** What about the Activity [17] of the same compound?
**A.** 45%

**Q.** What about the Activity [18] of the same compound?
**A.** 86%

**Q.** What about the Activity [19] of the same compound?
**A.** 97%

**Q.** What about the Activity [20] of the same compound?
**A.** 94%

**Q.** What about the Activity [21] of the same compound?
**A.** 58%

**Q.** What about the Activity [22] of the same compound?
**A.** 71%

**Q.** What about the Activity [23] of the same compound?
**A.** 81%

**Q.** And the Activity [24]?
**A.** 103%

**Q.** And the Activity [25]?
**A.** 97%

**Q.** And the Activity [26]?
**A.** 78%

**Q.** And the Activity [27]?
**A.** 98%

**Q.** What about the Activity [28] of the same compound?
**A.** 94%

**Q.** And the Activity [29]?
**A.** 85%

**Q.** What about the Activity [30] of the same compound?
**A.** 81%

**Q.** And the Activity [31]?
**A.** 96%
